Test results taken from ChEMBL document CHEMBL4145662, “Novel Nonsteroidal Progesterone Receptor (PR) Antagonists with a Phenanthridinone Skeleton” (ACS Med Chem Lett, 2018).
Active and inactive are the calls of the source. No cut-off for these calls is given here.

Assays:
[1] = target: T1, Androgen receptor (Homo sapiens, UniProt P10275); assay: Antagonist activity at human CMX-AR expressed in HEK293 cells assessed as reduction in dihydrotestosterone-induced transactivation activity after 24 hrs by luciferase reporter gene assay; type: cell-based
T1 sequence (P10275 whole entry): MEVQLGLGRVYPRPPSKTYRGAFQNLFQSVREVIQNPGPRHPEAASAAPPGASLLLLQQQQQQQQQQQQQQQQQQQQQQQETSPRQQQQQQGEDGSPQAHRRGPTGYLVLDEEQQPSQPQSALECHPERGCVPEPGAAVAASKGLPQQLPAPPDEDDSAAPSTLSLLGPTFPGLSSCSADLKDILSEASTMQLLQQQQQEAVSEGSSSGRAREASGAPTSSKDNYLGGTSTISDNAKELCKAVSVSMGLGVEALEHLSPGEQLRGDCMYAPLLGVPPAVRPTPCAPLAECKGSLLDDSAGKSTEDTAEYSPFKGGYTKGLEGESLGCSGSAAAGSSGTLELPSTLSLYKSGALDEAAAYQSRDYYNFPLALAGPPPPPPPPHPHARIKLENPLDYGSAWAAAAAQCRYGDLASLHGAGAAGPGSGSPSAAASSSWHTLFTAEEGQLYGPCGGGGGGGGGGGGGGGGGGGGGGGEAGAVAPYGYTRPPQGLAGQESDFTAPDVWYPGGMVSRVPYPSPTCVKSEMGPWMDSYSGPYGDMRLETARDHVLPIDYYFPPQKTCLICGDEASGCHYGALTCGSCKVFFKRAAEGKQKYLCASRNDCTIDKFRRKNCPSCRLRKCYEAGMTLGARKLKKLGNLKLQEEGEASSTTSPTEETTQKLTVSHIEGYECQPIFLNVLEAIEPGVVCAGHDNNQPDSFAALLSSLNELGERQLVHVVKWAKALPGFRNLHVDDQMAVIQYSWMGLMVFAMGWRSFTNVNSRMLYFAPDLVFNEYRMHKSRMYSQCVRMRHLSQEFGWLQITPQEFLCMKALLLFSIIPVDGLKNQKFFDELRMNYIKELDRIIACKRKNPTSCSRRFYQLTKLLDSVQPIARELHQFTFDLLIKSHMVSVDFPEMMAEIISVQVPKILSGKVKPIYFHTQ
Procedure, shortened: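 AR antagonism measured by reporter gene assay with dihydrotestosterone (0.3 nM) as agonist.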

[2] = target: T2, Nuclear receptor ROR-gamma (Homo sapiens) (UniProt P51449); assay: Antagonist activity at human RORgamma1 expressed in HEK293 cells at 20 uM after 24 hrs by luciferase reporter gene assay; type: cell-based
T2 sequence (whole entry): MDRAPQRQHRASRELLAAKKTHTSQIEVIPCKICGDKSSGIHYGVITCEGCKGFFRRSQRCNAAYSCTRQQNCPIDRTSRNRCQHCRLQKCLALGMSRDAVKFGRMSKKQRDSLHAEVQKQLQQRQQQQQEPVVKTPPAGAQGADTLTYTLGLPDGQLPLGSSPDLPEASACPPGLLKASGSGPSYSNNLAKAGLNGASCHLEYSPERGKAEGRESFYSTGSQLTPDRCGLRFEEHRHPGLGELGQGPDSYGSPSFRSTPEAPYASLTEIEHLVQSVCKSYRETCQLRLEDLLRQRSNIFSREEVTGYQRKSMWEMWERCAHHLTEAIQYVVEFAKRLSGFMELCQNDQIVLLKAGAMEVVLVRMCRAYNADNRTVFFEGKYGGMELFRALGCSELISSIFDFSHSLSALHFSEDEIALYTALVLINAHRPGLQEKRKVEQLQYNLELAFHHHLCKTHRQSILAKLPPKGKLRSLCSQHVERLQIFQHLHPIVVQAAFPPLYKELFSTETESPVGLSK
Procedure, shortened: (§1)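 Inverse agonism at RORα, RORβ or RORγ measured by reporter gene assay.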

[3] = target: T3, Oxysterols receptor LXR-beta (Homo sapiens) (UniProt P55055); assay: Antagonist activity at human GAL4N-fused LXRbeta LBD expressed in HEK293 cells assessed as reduction in T0901317-induced transactivation activity at 20 uM after 24 hrs by luciferase reporter gene assay; type: cell-based
T3 sequence (whole entry): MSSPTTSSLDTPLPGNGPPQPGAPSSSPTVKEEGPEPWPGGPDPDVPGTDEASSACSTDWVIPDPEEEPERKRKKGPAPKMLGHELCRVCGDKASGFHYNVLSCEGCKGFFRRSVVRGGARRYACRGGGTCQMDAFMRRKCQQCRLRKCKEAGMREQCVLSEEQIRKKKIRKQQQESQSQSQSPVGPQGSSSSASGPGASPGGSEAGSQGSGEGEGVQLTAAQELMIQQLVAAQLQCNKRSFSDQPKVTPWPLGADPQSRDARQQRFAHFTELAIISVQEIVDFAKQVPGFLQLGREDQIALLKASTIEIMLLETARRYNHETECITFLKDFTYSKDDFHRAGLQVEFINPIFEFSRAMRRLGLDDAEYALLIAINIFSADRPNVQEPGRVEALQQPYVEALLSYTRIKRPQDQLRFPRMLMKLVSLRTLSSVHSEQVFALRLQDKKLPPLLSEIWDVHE

[4] = target: T4, Nuclear receptor ROR-gamma (Homo sapiens, UniProt P51449); assay: Antagonist activity at human RORgamma1 expressed in HEK293 cells after 24 hrs by luciferase reporter gene assay; type: cell-based; procedure, shortened: as §1
T4 sequence (P51449 whole entry): T2 sequence (whole entry)

[5] = Apparent permeability across apical to basolateral side in human Caco2 cells at 10 uM; type: ADME, cell-based; settings: caco-2, 10 µM
[6] = Stability in human liver microsomes at 0.1 uM by LC-MS/MS analysis; type: ADME, microsome

IC50 [1]	Activity [2]	Activity [3]	IC50 [4]	Papp [5]	Stability [6]	SMILES
1.8 µM	inactive	inactive				Cc1cc(C(O)(C(F)(F)F)C(F)(F)F)cc2c1[nH]c(=O)c1cc(F)ccc12
> 20 µM			> 20 µM	Permeable	Stable	Cc1cc(C(O)(C(F)(F)F)C(F)(F)F)cc2c1[nH]c(=O)c1ccccc12
	inactive					Cc1cc(C(O)(C(F)(F)F)C(F)(F)F)cc2c3ccc(F)cc3c(=O)n(C)c12
